High-throughput results from PubChem.
NS3 helicase inh – blocks Hepatitis C virus NS3 helicase unwinding; NS3 helicase DNA unwinding, Cy5 molecular beacon fluorescence; inhibition, % at 10.9 µM; 290,000 tested, 0.56% active;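 active means inhibition above the mean of all tested compounds plus 3 SD, set per campaign, cut at about 35% in these data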;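 further: 0% = DMSO wells and 100% = thioflavine S control wells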
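System: Hepatitis C virus NS3 helicase domain fragment enzyme | Reagent: Annealed dual-labelled DNA beacon duplex, ATP-started | Compound dosing: 10.9 µM single point, 0.8% DMSO | Incubation: 1 h reaction at 25 °C, ATP-initiated | Technique: Cy5 fluorescence | Evaluation: Percent inhibition from t60/t0 fluorescence ratio | Benchmarks: Low DMSO, high thioflavine S at 110 µM | Replication: Singlicate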
GRK2 aptamer HTS – inhibitors of human GRK2 displacing RNA aptamer; P25098; bead flow cytometry, FAM-aptamer displacement from GRK2; inhibition of aptamer binding, % at 10 µM; 330,000 tested, 0.59% active; AID 488847;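 active means inhibition of aptamer binding above 40%, roughly 3 SD of noise, on plates passing a quality check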;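 further: median bead fluorescence of bound FAM aptamer so fluorescent compounds give negative values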
DAGLB inhibitor – blocks human DAGLB lipase activity; Q8NCG7; HEK293T DAGLB membrane lysate, EnzChek fluorogenic substrate; inhibition, % at 5.17 µM; 340,000 tested, 0.059% active; in the data active means inhibition above about 34%;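 further: 0% = enzyme with vehicle and 100% = wells lacking enzyme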
Target sequence (Q8NCG7 whole entry, looked up): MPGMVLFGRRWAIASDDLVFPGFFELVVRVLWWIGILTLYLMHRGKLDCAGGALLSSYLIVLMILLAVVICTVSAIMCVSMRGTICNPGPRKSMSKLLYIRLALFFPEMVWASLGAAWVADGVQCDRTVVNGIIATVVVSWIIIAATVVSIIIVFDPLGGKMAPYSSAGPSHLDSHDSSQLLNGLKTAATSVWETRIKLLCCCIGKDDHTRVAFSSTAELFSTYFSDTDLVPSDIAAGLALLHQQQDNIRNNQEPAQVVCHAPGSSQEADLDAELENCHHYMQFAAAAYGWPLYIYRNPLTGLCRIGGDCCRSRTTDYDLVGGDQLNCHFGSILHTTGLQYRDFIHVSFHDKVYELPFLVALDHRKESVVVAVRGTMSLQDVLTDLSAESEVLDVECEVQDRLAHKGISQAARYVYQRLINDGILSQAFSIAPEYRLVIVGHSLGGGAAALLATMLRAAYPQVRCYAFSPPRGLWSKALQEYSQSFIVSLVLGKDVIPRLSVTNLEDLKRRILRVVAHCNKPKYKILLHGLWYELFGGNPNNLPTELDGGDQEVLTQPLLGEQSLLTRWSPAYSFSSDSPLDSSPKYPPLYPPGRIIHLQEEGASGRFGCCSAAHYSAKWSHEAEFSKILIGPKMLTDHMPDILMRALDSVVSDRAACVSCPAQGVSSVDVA
core dimer inh – HCV core protein dimerization inhibition | 300,000 tested, 0.33% active | inhibition, % at 5 µM | TR-FRET GST/Flag-core106 dimerization, 1536-well;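 active means inhibition above the mean of all tested compounds plus 3 SD, set per screening campaign, cut at about 45% in these data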
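Material: Tagged HCV core106 pair (GST and Flag) | Amount: GST-core106 13.5 nM, Flag-core106 17 nM | Medium: KF-containing HEPES buffer, pH 7.45, DTT, CHAPS, BSA | Reagent: Eu donor and XL665 acceptor anti-tag antibodies | Schedule: 4 h at 22.5 °C | Technique: Time-resolved FRET, ex 340 nm, em 617 and 671 nm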
DNA FID counter – counter-screen for HCV NS3 helicase inhibitors: DNA intercalator displacement | DNA fluorescent intercalator displacement, fluorescence | inhibition, % at 7.9 µM | 290,000 tested, 0.17% active | AID 1845; in the data active means inhibition above about 37%;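 further: 0% = vehicle and 100% = reference compound; higher means more ethidium bromide displaced from hairpin DNA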
GPR7 antag – blocks human GPR7 receptor signaling. inhibition, % at 4.4 µM. GPR7-expressing cells, fluorescence antagonist assay. 290,000 tested, 1.1% active; in the data active means inhibition above about 16%, passing the limit was not always enough;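 further: cells stimulated with the agonist NPW; 0% = agonist with vehicle and 100% = vehicle without agonist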
* hit, by the source's call. A selection: hits, their analogues and other compounds. The true share with any hit is near 2.2%.

What do the screens show for `CC(=O)Nc1ccc(S(=O)(=O)N2c3ccccc3C(C)=CC2(C)C)cc1`?
NS3 helicase inh: -3.8; GRK2 aptamer HTS: 1.0; DAGLB inhibitor: -2.1; core dimer inh: -0.8; DNA FID counter: -15.0; GPR7 antag: 22.3*

How did COc1cc2cc(CCOC(=O)CCCC(=O)O)oc(=O)c2cc1OC do in these assays?
GRK2 aptamer HTS: 2.0; DAGLB inhibitor: -7.7

Results for COc1ccc(N2CCN(C(=O)COC(=O)CC(NC(N)=O)c3ccc(Cl)cc3)CC2)cc1 (stereo unspecified) ?
DAGLB inhibitor: 2.2

How did CN(CCOc1ccc(-c2ccn(S(=O)(=O)c3ccc(Cl)cc3)n2)cc1)c1ccccn1 do in these assays?
NS3 helicase inh: -18.0; GRK2 aptamer HTS: 0.0; DAGLB inhibitor: -8.8; core dimer inh: -3.0; DNA FID counter: -1.6; GPR7 antag: 18.7*

Results for O=Cc1coc2c(ccc3ccccc32)c1=O ?
NS3 helicase inh: 35.2; GRK2 aptamer HTS: 80.0*; core dimer inh: 21.7; DNA FID counter: 12.8; GPR7 antag: 22.6

How did CNc1nc(C)c(C(=O)OCC(=O)OC)s1 do in these assays?
NS3 helicase inh: -4.3; GRK2 aptamer HTS: 5.0; DAGLB inhibitor: -1.6; core dimer inh: -3.6; DNA FID counter: 37.1*; GPR7 antag: -8.7

How did Cc1cc(C)c(S(=O)(=O)N(CC(=O)N2CCCC2)C2CCCCC2)c(C)c1 do in these assays?
NS3 helicase inh: -1.6; GRK2 aptamer HTS: 1.0; DAGLB inhibitor: -3.0; core dimer inh: 13.5; DNA FID counter: -35.6; GPR7 antag: 15.6*

How did C=C(C)Cn1c(-c2ccncc2)n[nH]c1=S do in these assays?
NS3 helicase inh: -2.0; GRK2 aptamer HTS: 1.0; DAGLB inhibitor: 0.3; core dimer inh: -1.1; DNA FID counter: -6.2; GPR7 antag: 6.3

What do the screens show for `CO/N=C/NC(=O)c1c(OC)ccnc1Oc1ccc(F)cc1`?
NS3 helicase inh: 9.6; GRK2 aptamer HTS: 2.0; DAGLB inhibitor: 1.2; core dimer inh: -2.8; DNA FID counter: 71.1*; GPR7 antag: 2.3

Results for COc1ccc(CCNC(=O)c2cc3c(=O)n4cccc(C)c4nc3n(CCCN3CCOCC3)c2=N)cc1 ?
NS3 helicase inh: -19.5; GRK2 aptamer HTS: 0.0; DAGLB inhibitor: 0.9; core dimer inh: 6.2; DNA FID counter: 54.5*; GPR7 antag: -7.6

How did COc1ccccc1NC(=O)COC(=O)c1cc2c(s1)CCC2 do in these assays?
DAGLB inhibitor: -15.5

Results for O=C1CCCCCN1C(=O)c1ccccc1 ?
DAGLB inhibitor: 0.1

Results for FC(F)(F)c1cnc(Oc2ccc(-c3nnco3)cc2)c(Cl)c1 ?
NS3 helicase inh: -6.8; GRK2 aptamer HTS: 0.0; DAGLB inhibitor: -1.4; core dimer inh: 1.1; DNA FID counter: -3.8; GPR7 antag: -14.3

How did COc1ccc(C2C(C(=O)c3ccco3)=C(O)C(=O)N2c2nnc(C)s2)cc1 (stereo unspecified) do in these assays?
NS3 helicase inh: 1.1; GRK2 aptamer HTS: 0.0; DAGLB inhibitor: -1.4; core dimer inh: -5.3; DNA FID counter: -8.8; GPR7 antag: 0.7

Results for COc1ccc(-c2ccc(CCC(=O)O)n2NC(N)=O)cc1 ?
NS3 helicase inh: -2.8; GRK2 aptamer HTS: 1.0; DAGLB inhibitor: 0.0; core dimer inh: -2.6; DNA FID counter: -10.7; GPR7 antag: 10.7

Results for Cc1cc2c(cc1C)CN(c1ccccc1)C2 ?
NS3 helicase inh: 1.4; GRK2 aptamer HTS: 0.0; DAGLB inhibitor: -2.2; core dimer inh: 27.6; DNA FID counter: -7.8; GPR7 antag: -8.5

How did C[C@H](CO)N1C[C@H](C)[C@@H](CN(C)C(=O)c2ccc3c(c2)OCO3)Oc2cc(/C=C/c3ccccc3)ccc2S1(=O)=O do in these assays?
DAGLB inhibitor: -0.3

How did O=C(c1ccco1)N1CCN(c2ncnc3c2nnn3Cc2ccccc2Cl)CC1 do in these assays?
NS3 helicase inh: 4.2; GRK2 aptamer HTS: 0.0; DAGLB inhibitor: 1.6; core dimer inh: 3.5; DNA FID counter: -39.1; GPR7 antag: -2.6

Results for O=C(COc1ccc(C(=O)NCCN2CCOCC2)cc1)Nc1cccc(C(F)(F)F)c1 ?
GRK2 aptamer HTS: 0.0; DAGLB inhibitor: 0.7; core dimer inh: 1.9

Results for COc1ccc([N+](=O)[O-])c(S(=O)(=O)c2ccc(Cl)cc2)n1 ?
NS3 helicase inh: -8.5; GRK2 aptamer HTS: 4.0; DAGLB inhibitor: -11.2; core dimer inh: 3.0; DNA FID counter: 4.0; GPR7 antag: 7.5

How did CC(C)(C)CC(C)(C)NC(=S)Nc1ccc(S(=O)(=O)N2CCOCC2)cc1 do in these assays?
NS3 helicase inh: 5.0; GRK2 aptamer HTS: 0.0; DAGLB inhibitor: 0.3; core dimer inh: 6.4; DNA FID counter: -20.1; GPR7 antag: -13.2

What do the screens show for `CC(C)(C)c1cc(C(=O)N/N=C/c2ccccc2O)n(-c2ccccc2)n1`?
NS3 helicase inh: -9.5; GRK2 aptamer HTS: 99.0*; DAGLB inhibitor: 6.0; core dimer inh: 11.7; DNA FID counter: -13.6; GPR7 antag: -3.8

What do the screens show for `O=C(c1ccc(C#CC2(O)CCCCC2)cc1)N1CCN(C(c2ccccc2)c2ccccc2)CC1`?
NS3 helicase inh: -10.4; GRK2 aptamer HTS: 0.0; DAGLB inhibitor: 4.0; core dimer inh: 53.4*; DNA FID counter: -35.5; GPR7 antag: -14.6

What do the screens show for `CCN1CCCC(OC(=O)c2cc(-c3ccc(C)cc3)nc3ccccc23)C1` (stereo unspecified)?
NS3 helicase inh: -36.0; GRK2 aptamer HTS: 3.0; DAGLB inhibitor: -9.2; core dimer inh: -5.8; DNA FID counter: 38.5*; GPR7 antag: 15.8

Results for O=C(Cc1cccc2ccccc12)N/N=C/c1ccc(OC(=O)/C=C/c2ccco2)cc1 ?
NS3 helicase inh: 15.3; GRK2 aptamer HTS: 1.0; DAGLB inhibitor: 3.4; core dimer inh: 64.8*; DNA FID counter: -10.0; GPR7 antag: 0.0

How did COc1ccc(NC(=O)CSC2=C(C#N)C(c3ccco3)C(C(=O)Nc3nc4ccccc4s3)=C(C)N2)cc1 (stereo unspecified) do in these assays?
NS3 helicase inh: -60.7; GRK2 aptamer HTS: 0.0; DAGLB inhibitor: 1.2; core dimer inh: 47.7*; DNA FID counter: -6.5; GPR7 antag: 5.6

How did CN(C)CCCN(C(=O)c1ccc(S(=O)(=O)N(C)C2CCCCC2)cc1)c1nc2ccc(F)cc2s1 do in these assays?
NS3 helicase inh: -32.8; GRK2 aptamer HTS: 5.0; DAGLB inhibitor: -2.0; core dimer inh: 3.8; DNA FID counter: 35.8; GPR7 antag: 18.6

How did CSc1nsc(/C=C/Nc2ccc(F)cc2F)c1C#N do in these assays?
NS3 helicase inh: 13.3; GRK2 aptamer HTS: 98.0*; DAGLB inhibitor: 1.3; core dimer inh: -24.9; DNA FID counter: -9.1; GPR7 antag: 1.8

What do the screens show for `CC1=C/C(=N\OS(=O)(=O)c2ccccc2)C(C)=CC1=O`?
NS3 helicase inh: -0.5; GRK2 aptamer HTS: 0.0; DAGLB inhibitor: -0.8; core dimer inh: -20.3; DNA FID counter: 5.3; GPR7 antag: 72.8*

Results for CCOc1ccccc1N(C(=O)c1snc(C(N)=O)c1N)C(C(=O)NC1CCCC1)c1cccs1 (stereo unspecified) ?
NS3 helicase inh: -8.0; GRK2 aptamer HTS: 1.0; DAGLB inhibitor: 1.6; core dimer inh: 11.5; DNA FID counter: -33.0; GPR7 antag: -7.4
